The results in this text go back to ChEMBL document CHEMBL3853298, “Total synthesis and in vitro bioevaluation of clavaminols A, C, H & deacetyl clavaminol H as potential chemotherapeutic and antibiofilm agents” (Eur J Med Chem, 2016).

For orientation: MIC means the lowest concentration found to suppress growth. The low end stands for a more susceptible organism, the high end for a less susceptible organism. Usually MBC stands for the lowest tested concentration that kills the bacteria rather than only halting them. A higher MBC goes with less potent killing. Broadly, the IC50 is the concentration needed to halve the response being measured.

Test [1] deals with Staphylococcus aureus. Briefly: Antibacterial activity against Staphylococcus aureus MTCC 96 after 24 hrs by well diffusion method. The conditions noted are these: MTCC 96, 24 h. The format is functional. Put shortly:
(§1)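 Bacteria spread (0.1 mL suspension) on Mueller-Hinton agar; 6.0 mm wells loaded with compound over a 250 to 0.48 per-well dose range, methanol as negative control. Incubated 24 h at 37 °C. MIC taken as the lowest concentration still giving an inhibition zone. Duplicates, mean reported.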

Test [2] concerns Bacillus subtilis. The test is described as follows: Antibacterial activity against Bacillus subtilis MTCC 121 after 24 hrs by well diffusion method. The following applies: MTCC 121, 24 h. The format is functional. In outline: as §1
For orientation: In agar diffusion tests the substance spreads into inoculated agar from a disc or well.

In test [3] the test system is Micrococcus luteus. Briefly: Antibacterial activity against Micrococcus luteus MTCC 2470 after 24 hrs by well diffusion method. The format is functional. The following applies: MTCC 2470, 24 h. Put shortly: as §1
Test [4] has as its system Staphylococcus aureus. The test is described as follows: Antibacterial activity against Staphylococcus aureus MLS16 MTCC 2940 after 24 hrs by well diffusion method. The following applies: MLS16 MTCC 2940, 24 h. The format is functional. In outline: as §1
The test system of test [5] is Raoultella planticola. Briefly: Antibacterial activity against Klebsiella planticola MTCC 530 after 24 hrs by well diffusion method. The format is functional. The conditions noted are these: MTCC 530, 24 h. In outline: as §1
Test [6] has as its system Escherichia coli. The test is described as follows: Antibacterial activity against Escherichia coli MTCC 739 after 24 hrs by well diffusion method. The format is functional. The following applies: MTCC 739, 24 h. In outline:
as §1

The test system of test [7] is Pseudomonas aeruginosa. The test is described as follows: Antibacterial activity against Pseudomonas aeruginosa MTCC 2453 after 24 hrs by well diffusion method. The format is functional. The conditions noted are these: MTCC 2453, 24 h. Put shortly: as §1
Test [8] deals with Staphylococcus aureus. Briefly: Bactericidal activity against Staphylococcus aureus MTCC 96 after 24 hrs. The conditions noted are these: MTCC 96, 24 h. The format is functional. In outline:
(§2)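 Broth macrodilution in Mueller Hinton broth, compound serially diluted from 150 down to 0. Overnight bacterial culture added to a final 1.5 × 10^8 CFU/mL (0.5 McFarland), 24 h at 37 °C. Suspension then subcultured onto Mueller Hinton agar for 24 h at 37 °C. MBC is the lowest concentration killing the strain. Duplicates.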

The subject of test [9] is Bacillus subtilis. The test is described as follows: Bactericidal activity against Bacillus subtilis MTCC 121 after 24 hrs. The conditions noted are these: MTCC 121, 24 h. The format is functional. In outline: as §2
Test [10] has as its system Staphylococcus aureus. The test is described as follows: Bactericidal activity against Staphylococcus aureus MLS16 MTCC 2940 after 24 hrs. The format is functional. The conditions noted are these: MLS16 MTCC 2940, 24 h. In outline:
as §2

Test [11] relates to Micrococcus luteus. Briefly: Bactericidal activity against Micrococcus luteus MTCC 2470 after 24 hrs. The format is functional. The following applies: MTCC 2470, 24 h. In outline: as §2
Test [12] concerns Raoultella planticola. Briefly: Bactericidal activity against Klebsiella planticola MTCC 530 after 24 hrs. The format is functional. The conditions noted are these: MTCC 530, 24 h. Put shortly:
as §2

Test [13] relates to Escherichia coli. The test is described as follows: Bactericidal activity against Escherichia coli MTCC 739 after 24 hrs. The format is functional. The conditions noted are these: MTCC 739, 24 h. Put shortly:
as §2

The subject of test [14] is Pseudomonas aeruginosa. The test is described as follows: Bactericidal activity against Pseudomonas aeruginosa MTCC 2453 after 24 hrs. The format is functional. The conditions noted are these: MTCC 2453, 24 h. In outline:
as §2

Test [15] concerns Staphylococcus aureus. The test is described as follows: Antibiofilm activity against Staphylococcus aureus MTCC 96 incubated for 24 hrs under static condition by crystal violet staining-based assay. The format is functional. Put shortly:
(§3)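 Strains grown overnight in tryptone soy broth with 0.5% glucose. Compound (250 to 0) mixed with inoculum at 5 × 10^5 CFU/mL in polystyrene microtiter plates. Non-adherent cells washed off with PBS; wells stained with 0.1% crystal violet, dye solubilised in 95% ethanol, absorbance read at 540 nm. IC50 for 50% biofilm inhibition taken from dose-response curves. Triplicates, mean ± S.D.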

The test system of test [16] is Bacillus subtilis. The test is described as follows: Antibiofilm activity against Bacillus subtilis MTCC 121 incubated for 24 hrs under static condition by crystal violet staining-based assay. The format is functional. In outline: as §3
Test [17] relates to Staphylococcus aureus. The test is described as follows: Antibiofilm activity against Staphylococcus aureus MLS16 MTCC 2940 incubated for 24 hrs under static condition by crystal violet staining-based assay. The format is functional. Put shortly: as §3
For test [18], the system named is Micrococcus luteus. The test is described as follows: Antibiofilm activity against Micrococcus luteus MTCC 2470 incubated for 24 hrs under static condition by crystal violet staining-based assay. The format is functional. In outline:
as §3

The subject of test [19] is Raoultella planticola. The test is described as follows: Antibiofilm activity against Klebsiella planticola MTCC 530 incubated for 24 hrs under static condition by crystal violet staining-based assay. The format is functional. Put shortly:
as §3

Test [20] deals with Escherichia coli. Briefly: Antibiofilm activity against Escherichia coli MTCC 739 incubated for 24 hrs under static condition by crystal violet staining-based assay. The format is functional. Put shortly: as §3
Test [21] has as its system Pseudomonas aeruginosa. Briefly: Antibiofilm activity against Pseudomonas aeruginosa MTCC 2453 incubated for 24 hrs under static condition by crystal violet staining-based assay. The format is functional. Put shortly: as §3
Test [22] concerns Micrococcus luteus. The test is described as follows: Induction of intracellular ROS accumulation in Micrococcus luteus MTCC 2470 sessile biofilm cells at 0.5 to 4 ug/ml after 24 hrs by DCFH-DA staining-based assay. The format is functional, cell-based. In outline:
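Intracellular ROS was measured in M. luteus MTCC 2470 biofilms grown in 24-well plates. Mature biofilms were treated and incubated 24 h at 30 °C together with […] DCFH-DA. Well contents were centrifuged at 5000 × g for 10 min. Fluorescence (ex 485/em 535 nm) was read separately for supernatant and for sessile cells resuspended in PBS. Triplicate, mean ± S.D.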

Structures are written as SMILES. ≈ marks a conversion by molar mass, not a printed value. Calls of active or inactive are those of the source. The rule behind the calls is not given here.

Turning to `O=C(O)c1cn(C2CC2)c2cc(N3CCNCC3)c(F)cc2c1=O` [CIPROFLOXACIN], the minimal inhibitory concentration (MIC) with Staphylococcus aureus [1], against Bacillus subtilis [2], in the test with Micrococcus luteus [3], against Staphylococcus aureus [4], against Raoultella planticola [5] and with Escherichia coli [6] was 0.9 µg/mL (≈ 2.72 µM) each time. In addition, 0.9 µg/mL (≈ 2.72 µM) was the least that counted as inhibitory against Pseudomonas aeruginosa [7] (MIC). Further, the MBC with Staphylococcus aureus [8] turned out to be 0.9 µg/mL (≈ 2.72 µM); against Bacillus subtilis [9], 1.9 µg/mL (≈ 5.73 µM); in the test with Staphylococcus aureus [10] it was 0.9 µg/mL (≈ 2.72 µM); against Micrococcus luteus [11] it was 1.9 µg/mL (≈ 5.73 µM); against Raoultella planticola [12] it was 0.9 µg/mL (≈ 2.72 µM); with Escherichia coli [13] it was 0.9 µg/mL (≈ 2.72 µM). This compound returned a minimum bactericidal concentration (MBC) in the test on Pseudomonas aeruginosa [14] of 1.9 µg/mL (≈ 5.73 µM). The IC50 came out at 0.6 µg/mL (≈ 1.81 µM) in the test on Staphylococcus aureus [15]; 0.7 µg/mL (≈ 2.11 µM) in the test with Bacillus subtilis [16]; 0.4 µg/mL (≈ 1.21 µM) in the test on Staphylococcus aureus [17]; 0.5 µg/mL (≈ 1.51 µM) with Micrococcus luteus [18]; 0.6 µg/mL (≈ 1.81 µM) in the test with Raoultella planticola [19]. In addition, the results for the INH in the test on Escherichia coli [20] and in the test on Pseudomonas aeruginosa [21] were 0.8 µg/mL and 0.7 µg/mL, respectively. Further, in the test on Micrococcus luteus [22], the result was Active.
